Experimental data: ChEMBL document CHEMBL1146900, “New opioid designed multiple ligand from Dmt-Tic and morphinan pharmacophores” (J Med Chem, 2006)
Calls of active or inactive are those of the source. The rule behind the calls is not given here. Non-standard residues stand in square brackets, D forms with d. Residues, ends and D or L forms follow the SMILES beside them. Dmt = Cc1cc(O)cc(C)c1C[C@H](N)C(=O)O; Tic = O=C(O)[C@@H]1Cc2ccccc2CN1; βAla = NCCC(=O)O

Key:
[1] = target: T1, Delta-type opioid receptor (Homo sapiens, UniProt P41143); assay: Antagonist activity against human delta opioid receptor expressed in CHO cells assessed as inhibition of SNC80-stimulated [35S]GTP-gamma-S binding; type: functional, cell-based
T1 sequence (P41143 whole entry): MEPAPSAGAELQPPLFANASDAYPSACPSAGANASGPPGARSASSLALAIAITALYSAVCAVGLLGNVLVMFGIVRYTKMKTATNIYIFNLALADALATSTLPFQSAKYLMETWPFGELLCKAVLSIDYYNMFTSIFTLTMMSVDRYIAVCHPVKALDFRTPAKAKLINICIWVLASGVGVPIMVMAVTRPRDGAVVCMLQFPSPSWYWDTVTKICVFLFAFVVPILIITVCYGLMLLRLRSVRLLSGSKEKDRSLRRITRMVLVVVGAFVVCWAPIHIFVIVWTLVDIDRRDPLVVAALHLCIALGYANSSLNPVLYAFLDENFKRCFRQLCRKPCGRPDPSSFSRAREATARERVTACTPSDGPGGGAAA
How it was run: (§1)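 CHO membranes stably expressing a single human opioid receptor were incubated with agonist plus varying compound concentrations, and [35S]GTPγS binding was measured. Agonists: μ, DAMGO 200 nM; δ, SNC-80 100 nM; κ, U50,488 100 nM. Imax is the maximal percent inhibition of agonist-stimulated binding.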

[2] = target: T2, Kappa-type opioid receptor (Homo sapiens, UniProt P41145); assay: Antagonist activity against human kappa opioid receptor expressed in CHO cells assessed as inhibition of U50488-stimulated [35S]GTPgammaS binding; type: functional, cell-based; how it was run: as §1
T2 sequence (P41145 whole entry): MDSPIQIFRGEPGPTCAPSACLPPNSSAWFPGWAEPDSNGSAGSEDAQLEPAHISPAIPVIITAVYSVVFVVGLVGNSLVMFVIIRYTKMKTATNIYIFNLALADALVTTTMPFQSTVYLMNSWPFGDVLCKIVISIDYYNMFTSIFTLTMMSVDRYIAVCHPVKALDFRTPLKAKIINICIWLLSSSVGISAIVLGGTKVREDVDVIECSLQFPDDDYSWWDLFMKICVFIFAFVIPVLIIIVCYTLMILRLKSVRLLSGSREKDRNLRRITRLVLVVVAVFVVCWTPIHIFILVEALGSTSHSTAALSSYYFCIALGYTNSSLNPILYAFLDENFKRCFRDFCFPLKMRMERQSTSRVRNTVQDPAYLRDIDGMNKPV

[3] = target: T2, Kappa-type opioid receptor; assay: Inhibition of [3H]U-69593 binding to human kappa opioid receptor expressed in CHO cells at 10 uM; type: cell-based
[4] = target: T1, Delta-type opioid receptor; assay: Agonist activity at human delta opioid receptor expressed in CHO cells assessed as stimulation of [35S]GTP-gamma-S binding; type: functional, cell-based
How it was run: (§2)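 Membranes from CHO cells stably expressing only the human μ, δ or κ opioid receptor were incubated with various concentrations of compound, and stimulation of [35S]GTPγS binding was measured. Emax is the maximal percent stimulation. EC50 is the concentration giving 50% of Emax. EC50 was not calculated when Emax was 30% or lower.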

[5] = target: T1, Delta-type opioid receptor; assay: Displacement of [3H]naltrindole from human delta opioid receptor expressed in CHO cells; type: cell-based
[6] = target: Opioid receptors; mu & delta (Homo sapiens) (UniProt P41143+P35372); assay: Selectivity for delta opioid receptor over mu opioid receptor; type: protein assay
Sequence of Opioid receptors; mu & delta (Homo sapiens) (P35372 whole entry, looked up): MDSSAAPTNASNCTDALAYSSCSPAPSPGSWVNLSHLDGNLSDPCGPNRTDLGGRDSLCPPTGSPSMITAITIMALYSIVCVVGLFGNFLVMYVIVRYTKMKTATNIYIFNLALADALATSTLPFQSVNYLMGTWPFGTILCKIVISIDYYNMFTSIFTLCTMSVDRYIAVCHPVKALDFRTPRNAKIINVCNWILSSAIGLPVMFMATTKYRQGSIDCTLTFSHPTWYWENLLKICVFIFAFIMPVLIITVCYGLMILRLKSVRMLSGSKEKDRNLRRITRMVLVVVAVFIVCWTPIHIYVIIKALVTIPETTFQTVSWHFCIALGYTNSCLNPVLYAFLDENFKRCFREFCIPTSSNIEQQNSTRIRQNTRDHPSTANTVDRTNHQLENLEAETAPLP
Sequence of Opioid receptors; mu & delta (Homo sapiens) (P41143 whole entry, looked up): as the sequence (P41143 whole entry) above
How it was run: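 Competition binding to membranes of CHO cells stably expressing human μ or δ opioid receptors, each receptor in separate membranes. Selectivity comes from comparing the affinities at the two receptors.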

Mu-type opioid receptor [7] = target: T3, Mu-type opioid receptor (Homo sapiens, UniProt P35372); assay: Agonist activity at human mu opioid receptor expressed in CHO cells assessed as stimulation of [35S]GTP-gamma-S binding; type: functional, cell-based; how it was run: as §2
T3 sequence (P35372 whole entry): as the sequence (P35372 whole entry, looked up) above

[8] = target: T2, Kappa-type opioid receptor; assay: Agonist activity at human kappa opioid receptor expressed in CHO cells assessed as stimulation of [35S]GTPgammaS binding; type: functional, cell-based; how it was run: as §2
Mu-type opioid receptor [9] = target: T3, Mu-type opioid receptor; assay: Antagonist activity against human mu opioid receptor expressed in CHO cells assessed as inhibition of DAMGO-stimulated [35S]GTP-gamma-S binding; type: functional, cell-based; how it was run: as §1
[10] = target: T2, Kappa-type opioid receptor; assay: Displacement of [3H]U-69593 from human kappa opioid receptor expressed in CHO cells; type: cell-based
Mu-type opioid receptor [11] = target: T3, Mu-type opioid receptor; assay: Displacement of [3H]DAMGO from human mu opioid receptor expressed in CHO cells; type: cell-based
How it was run: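 Competition binding run on membranes prepared from CHO cells that stably express the human mu receptor.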

For `Cc1cc(O)cc(C)c1C[C@H](N)C(=O)N1Cc2ccccc2C[C@H]1C(=O)NCCC(=O)O` (H-[Dmt]-[Tic]-[βAla]-OH), the IC50 [1] was 10 nM, the Imax [1] was 93% and the IC50 [2] was “Not Active”. For the same compound, the Imax [2] was “inactive”, the inhibition [3] was 62% and the Activity [4] was “inactive”. It also gave an Emax [4] of 0.95%, a Ki [5] of 4.2 nM and a Ratio Ki [6] of 262.
With `Cc1cc(O)cc(C)c1C[C@H](N)C(=O)N1Cc2ccccc2C[C@H]1C(=O)NCCC(=O)Oc1ccc2c(c1)[C@@]13CCCC[C@H]1[C@@H](C2)N(CC1CCC1)CC3` the EC50 (Mu-type opioid receptor [7]) was 8.9 nM, the Emax (Mu-type opioid receptor [7]) was 79% and the IC50 [1] was 3.9 nM. The Imax [1] was 84%, the Activity [2] was “inactive” and the Ki [3] was 0.28 nM. The EC50 [4] was 2.8 nM, the Emax [4] was 18% and the EC50 [8] was 6 nM. The Emax [8] was 130%, the IC50 (Mu-type opioid receptor [9]) was 97 nM and the Imax (Mu-type opioid receptor [9]) was 47%. For the same compound, the Ki [10] was 0.28 nM, the Ki [5] was 1.5 nM and the Ki (Mu-type opioid receptor [11]) was 0.69 nM.
